Experimental data from ChEMBL document CHEMBL1149503, “Growth inhibition of human cancer cells in vitro by T-type calcium channel blockers” (Bioorg Med Chem Lett, 2006).
Activity calls are given as the source filed them. The calls are words filed in the database; no cut-off is given here.

Assays:
[1] = system: HCT-15; assay: Inhibition of human HCT15 cell growth by SRB assay; type: functional
How it was run: (§1)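 Cells grown in RPMI 1640 with 10% heat-inactivated FBS, 37 °C, 5% CO2. Seeded, exposed to various sample concentrations in triplicate for 72 h, then formalin-fixed 30 min at room temperature. Stained with 0.4% SRB 30 min, washed with 1% acetic acid, bound dye dissolved in 10 mM unbuffered Tris base, OD read at 520 nm. GI50 from dose–response curves, three independent experiments.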

[2] = system: A549; assay: Inhibition of human A549 cell growth by SRB assay; type: functional; how it was run: as §1
[3] = system: SK-OV-3; assay: Inhibition of human SKOV3 cell growth by SRB assay; type: functional; how it was run: as §1
[4] = biological target: Voltage-dependent N-type calcium channel subunit alpha-1B (Homo sapiens) (UniProt Q00975); assay: Inhibition of N type calcium channel subunit Alpha-1B at 10 uM in HEK293 cells; type: cell-based
Sequence of Voltage-dependent N-type calcium channel subunit alpha-1B (Homo sapiens) (Q00975 whole entry, looked up): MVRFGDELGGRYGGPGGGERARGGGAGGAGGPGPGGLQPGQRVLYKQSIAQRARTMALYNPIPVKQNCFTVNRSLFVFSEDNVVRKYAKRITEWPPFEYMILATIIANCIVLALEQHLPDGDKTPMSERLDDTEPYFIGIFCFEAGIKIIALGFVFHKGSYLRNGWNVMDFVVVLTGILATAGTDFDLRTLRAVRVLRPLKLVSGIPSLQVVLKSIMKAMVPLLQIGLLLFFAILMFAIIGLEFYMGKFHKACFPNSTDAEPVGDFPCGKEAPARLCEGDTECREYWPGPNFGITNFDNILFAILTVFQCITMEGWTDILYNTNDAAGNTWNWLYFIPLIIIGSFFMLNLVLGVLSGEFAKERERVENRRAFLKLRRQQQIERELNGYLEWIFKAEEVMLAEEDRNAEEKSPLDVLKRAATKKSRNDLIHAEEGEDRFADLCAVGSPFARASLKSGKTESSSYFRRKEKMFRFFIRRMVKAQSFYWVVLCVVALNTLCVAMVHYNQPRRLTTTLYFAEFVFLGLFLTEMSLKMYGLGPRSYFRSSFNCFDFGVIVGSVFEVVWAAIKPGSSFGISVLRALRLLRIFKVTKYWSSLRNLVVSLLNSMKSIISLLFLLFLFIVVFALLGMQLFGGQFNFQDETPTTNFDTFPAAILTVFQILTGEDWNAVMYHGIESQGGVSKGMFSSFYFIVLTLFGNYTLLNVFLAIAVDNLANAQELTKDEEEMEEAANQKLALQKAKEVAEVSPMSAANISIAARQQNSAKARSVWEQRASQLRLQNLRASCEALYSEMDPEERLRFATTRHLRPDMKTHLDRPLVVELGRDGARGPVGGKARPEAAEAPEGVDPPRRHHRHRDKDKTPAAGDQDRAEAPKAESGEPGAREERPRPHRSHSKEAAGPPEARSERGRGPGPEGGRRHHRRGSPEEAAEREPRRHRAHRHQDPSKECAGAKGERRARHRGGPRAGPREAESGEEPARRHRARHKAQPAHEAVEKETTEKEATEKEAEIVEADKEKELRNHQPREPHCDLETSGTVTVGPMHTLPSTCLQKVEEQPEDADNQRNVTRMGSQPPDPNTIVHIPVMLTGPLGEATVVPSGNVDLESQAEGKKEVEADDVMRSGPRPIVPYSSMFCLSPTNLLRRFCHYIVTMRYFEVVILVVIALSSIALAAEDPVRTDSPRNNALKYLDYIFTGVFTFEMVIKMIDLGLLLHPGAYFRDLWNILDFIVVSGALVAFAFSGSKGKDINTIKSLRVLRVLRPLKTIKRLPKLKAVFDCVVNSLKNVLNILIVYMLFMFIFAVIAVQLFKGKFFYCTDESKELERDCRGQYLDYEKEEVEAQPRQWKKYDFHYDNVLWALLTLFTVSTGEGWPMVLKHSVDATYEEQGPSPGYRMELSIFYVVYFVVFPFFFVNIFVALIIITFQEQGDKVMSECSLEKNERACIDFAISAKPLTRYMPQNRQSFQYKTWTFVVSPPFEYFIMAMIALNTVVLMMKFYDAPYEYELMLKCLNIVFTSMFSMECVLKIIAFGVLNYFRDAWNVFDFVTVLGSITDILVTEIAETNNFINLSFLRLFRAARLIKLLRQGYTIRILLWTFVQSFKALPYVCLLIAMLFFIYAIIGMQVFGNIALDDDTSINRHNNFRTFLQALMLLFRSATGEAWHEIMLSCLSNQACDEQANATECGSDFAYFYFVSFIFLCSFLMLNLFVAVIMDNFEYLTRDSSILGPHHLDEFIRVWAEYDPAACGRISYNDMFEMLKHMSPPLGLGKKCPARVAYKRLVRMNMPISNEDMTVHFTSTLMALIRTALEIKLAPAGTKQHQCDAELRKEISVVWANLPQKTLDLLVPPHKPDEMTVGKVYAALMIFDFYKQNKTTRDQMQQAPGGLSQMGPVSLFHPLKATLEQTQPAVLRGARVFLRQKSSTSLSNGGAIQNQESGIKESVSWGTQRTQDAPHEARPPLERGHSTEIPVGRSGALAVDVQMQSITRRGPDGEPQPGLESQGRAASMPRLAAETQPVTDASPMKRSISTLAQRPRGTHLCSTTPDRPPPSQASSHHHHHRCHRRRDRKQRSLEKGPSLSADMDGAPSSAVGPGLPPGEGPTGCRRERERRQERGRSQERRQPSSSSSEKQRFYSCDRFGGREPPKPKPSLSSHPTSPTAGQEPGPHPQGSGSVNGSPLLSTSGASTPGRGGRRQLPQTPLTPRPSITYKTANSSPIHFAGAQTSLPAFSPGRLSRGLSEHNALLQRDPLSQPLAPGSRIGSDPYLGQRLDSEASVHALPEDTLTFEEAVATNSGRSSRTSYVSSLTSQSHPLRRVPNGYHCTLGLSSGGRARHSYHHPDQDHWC

[5] = system: KB; assay: Inhibition of human KB cell growth by SRB assay; type: functional; how it was run: as §1
[6] = system: HEK293; assay: Cytotoxicity against HEK293 cells at 100 uM; type: functional, cell-based; details: Homo sapiens
[7] = system: SK-MEL-2; assay: Inhibition of human SK-MEL-2 cell growth by SRB assay; type: functional, cell-based; how it was run: as §1
[8] = system: T-type calcium channel Cav3.1 (α1G); assay: Inhibition of T-type calcium channel Cav3.1; details: Homo sapiens
[9] = biological target: Voltage-dependent T-type calcium channel subunit alpha-1G (Homo sapiens) (UniProt O43497); assay: Inhibition of T type calcium channel subunit alpha-1G at 10 uM in HEK293 cells; type: cell-based
Sequence of Voltage-dependent T-type calcium channel subunit alpha-1G (Homo sapiens) (O43497 whole entry): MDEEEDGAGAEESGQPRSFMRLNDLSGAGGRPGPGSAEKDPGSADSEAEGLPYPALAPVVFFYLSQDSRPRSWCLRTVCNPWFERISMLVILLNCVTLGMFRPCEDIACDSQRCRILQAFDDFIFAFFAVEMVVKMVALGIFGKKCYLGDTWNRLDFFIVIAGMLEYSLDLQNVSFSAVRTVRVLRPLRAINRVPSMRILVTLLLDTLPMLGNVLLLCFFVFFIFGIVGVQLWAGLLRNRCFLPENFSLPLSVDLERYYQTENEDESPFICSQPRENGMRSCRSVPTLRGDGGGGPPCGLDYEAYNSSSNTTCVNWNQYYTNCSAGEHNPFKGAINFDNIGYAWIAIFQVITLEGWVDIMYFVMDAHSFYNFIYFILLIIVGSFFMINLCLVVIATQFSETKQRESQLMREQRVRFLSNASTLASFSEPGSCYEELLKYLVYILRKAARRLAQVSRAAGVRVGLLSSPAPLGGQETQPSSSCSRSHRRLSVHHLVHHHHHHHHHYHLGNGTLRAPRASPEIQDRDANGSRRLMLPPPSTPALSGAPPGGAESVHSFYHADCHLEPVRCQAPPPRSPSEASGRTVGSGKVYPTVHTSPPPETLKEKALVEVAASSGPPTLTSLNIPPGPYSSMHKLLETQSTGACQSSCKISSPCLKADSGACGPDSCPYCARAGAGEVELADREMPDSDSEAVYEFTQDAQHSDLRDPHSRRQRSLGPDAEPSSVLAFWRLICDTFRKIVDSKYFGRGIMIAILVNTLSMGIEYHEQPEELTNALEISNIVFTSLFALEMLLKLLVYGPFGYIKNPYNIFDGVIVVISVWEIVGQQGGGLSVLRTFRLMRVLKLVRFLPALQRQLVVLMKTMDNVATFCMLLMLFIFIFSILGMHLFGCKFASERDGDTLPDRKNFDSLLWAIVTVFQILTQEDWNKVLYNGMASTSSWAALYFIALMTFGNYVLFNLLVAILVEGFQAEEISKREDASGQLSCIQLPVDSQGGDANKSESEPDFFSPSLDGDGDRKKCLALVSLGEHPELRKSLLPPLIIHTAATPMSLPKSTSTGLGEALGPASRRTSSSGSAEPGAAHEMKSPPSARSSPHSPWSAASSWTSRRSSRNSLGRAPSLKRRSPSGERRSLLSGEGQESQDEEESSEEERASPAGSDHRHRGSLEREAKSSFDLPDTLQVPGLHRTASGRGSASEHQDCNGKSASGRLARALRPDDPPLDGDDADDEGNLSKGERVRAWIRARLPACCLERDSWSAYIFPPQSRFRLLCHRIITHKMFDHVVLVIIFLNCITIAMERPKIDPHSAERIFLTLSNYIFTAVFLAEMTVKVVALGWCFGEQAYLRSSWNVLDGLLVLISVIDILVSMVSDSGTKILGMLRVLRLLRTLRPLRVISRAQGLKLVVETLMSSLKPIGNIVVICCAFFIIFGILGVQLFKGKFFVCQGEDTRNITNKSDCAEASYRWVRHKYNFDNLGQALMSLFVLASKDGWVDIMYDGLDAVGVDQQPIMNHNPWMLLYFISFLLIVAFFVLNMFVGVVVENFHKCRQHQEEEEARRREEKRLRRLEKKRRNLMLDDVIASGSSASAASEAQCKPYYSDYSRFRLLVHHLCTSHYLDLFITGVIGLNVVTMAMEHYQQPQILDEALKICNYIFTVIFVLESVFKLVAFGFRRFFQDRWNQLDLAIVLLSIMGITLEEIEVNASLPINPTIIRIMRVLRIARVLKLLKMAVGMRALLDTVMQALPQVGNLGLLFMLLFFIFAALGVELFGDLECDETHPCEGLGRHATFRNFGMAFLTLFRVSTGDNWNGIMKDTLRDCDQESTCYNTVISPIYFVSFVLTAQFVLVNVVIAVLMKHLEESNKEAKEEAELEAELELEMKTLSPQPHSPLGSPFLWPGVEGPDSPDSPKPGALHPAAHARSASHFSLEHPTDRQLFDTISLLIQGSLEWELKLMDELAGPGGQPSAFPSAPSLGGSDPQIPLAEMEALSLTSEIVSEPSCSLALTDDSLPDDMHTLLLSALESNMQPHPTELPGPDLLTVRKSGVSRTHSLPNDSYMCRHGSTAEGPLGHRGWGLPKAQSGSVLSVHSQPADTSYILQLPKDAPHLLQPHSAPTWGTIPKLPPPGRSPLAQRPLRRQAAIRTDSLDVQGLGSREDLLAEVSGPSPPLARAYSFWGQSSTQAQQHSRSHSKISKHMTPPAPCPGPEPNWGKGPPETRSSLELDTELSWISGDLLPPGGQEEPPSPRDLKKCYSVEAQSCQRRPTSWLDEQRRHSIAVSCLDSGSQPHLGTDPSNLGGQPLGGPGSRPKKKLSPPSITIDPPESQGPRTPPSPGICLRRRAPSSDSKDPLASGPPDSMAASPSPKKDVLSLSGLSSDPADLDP
How it was run: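 Whole-cell patch clamp on α1G T-type channel expressed in HEK293 cells, test compound at 10 µM. Currents evoked every 15 s by 50 ms depolarizing step from 100 to 30 mV (signs as printed). % inhibition = 100[(C−D)/C], C and D being peak current before and with drug. Three independent experiments.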

GI50 [1]	GI50 [2]	GI50 [3]	inhibition [4]	GI50 [5]	GI50 [7]	IC50 [8]	inhibition [9]	Activity [4]	SMILES	Activity [6]
2.8 µM	3.06 µM	2.93 µM	14.1%	3.11 µM	2.7 µM	0.17 µM			Cc1ccc(S(=O)(=O)Nc2ccc(CNC(=O)CC3c4ccccc4N=C(N4CCCCC4)N3c3ccccc3)cc2)cc1 (centres undefined)	Not toxic
25.7 µM	23 µM	22.8 µM		22.3 µM	3.52 µM	0.96 µM	91.3%	inactive	CCN1C(N2CCCCC2)=Nc2ccccc2C1CC(=O)NCc1ccc(NS(=O)(=O)c2ccc(C)cc2)cc1 (centres undefined)	Not toxic

The remaining lines, values behind:

SMILES	GI50 [1]	GI50 [2]	GI50 [3]	inhibition [4]	GI50 [5]	GI50 [7]	IC50 [8]	inhibition [9]	Activity [4]	Activity [6]
Nc1ccc(CNC(=O)CC2c3ccccc3N=C(N3CCCCC3)N2c2ccccc2)cc1 (centres undefined)	33.9 µM	36.6 µM	39.3 µM	8.9%	37.1 µM	30.7 µM				Not toxic
CCN1C(N(C)C)=Nc2ccccc2C1CC(=O)NCc1ccccc1 (centres undefined)	> 200 µM	> 200 µM	> 200 µM	27.6%	> 200 µM	50.2 µM		34.4%		Not toxic
CCN1C(N(C)C)=Nc2ccccc2C1CC(=O)NCc1ccc(NS(=O)(=O)c2ccc(F)cc2)cc1 (centres undefined)	38.6 µM	66.1 µM	46.5 µM		41.6 µM	31.4 µM		62.7%	inactive	Not toxic
CCN1C(N2CCCCC2)=Nc2ccccc2C1CC(=O)NCc1ccccc1 (centres undefined)	74.2 µM	95.1 µM	77.8 µM	9.3%	108 µM	42.5 µM		59.3%		Not toxic
CCN1C(N(C)C)=Nc2ccccc2C1CC(=O)NCc1ccc(NS(=O)(=O)c2ccc(C)cc2)cc1 (centres undefined)	33.9 µM	39.2 µM	33.4 µM	8.9%	33.8 µM	24.2 µM		81.3%		Not toxic
COC(=O)CC1c2ccccc2N=C(NCCCCCN)N1c1ccc(-c2ccccc2)cc1 (centres undefined)	3.64 µM	3.39 µM	3.24 µM		3.77 µM	3.32 µM	0.56 µM		inactive	Not toxic
